Experimental findings from ChEMBL document CHEMBL1649328, “Assessment of pandemic and seasonal influenza A (H1N1) virus susceptibility to neuraminidase inhibitors in three enzyme activity inhibition assays” (Antimicrob Agents Chemother, 2010) are described below.

Structures are written as SMILES.

What all share (format): functional
Assay [1] relates to Influenza A virus. The experiment in a line: Ratio of IC50 for influenza A (A/Singapore/57/2009 (H1N1)) virus harboring neuraminidase H275Y mutant to IC50 for influenza A (A/Washington/29/2009 (H1N1)) virus expressing wild type enzyme by fetuin substrate based colorimetric assay. In short, it runs like this:
(§1)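 Colorimetric NA inhibition using a virus dilution that gave 0.4–0.8 OD549. Virus preincubated 1 h at 37°C with half-log inhibitor dilutions (0.03–1,000 nM final) in MES/CaCl2 pH 6.0 buffer. Fetuin (5.5 mg/ml final) then added for 18 h at 37°C. Released sialic acid detected by periodate oxidation and thiobarbituric acid, butanol extraction, read at 549 nm. IC50 curve-fitted, ≥2 experiments. Ratio is variant IC50 over wild-type reference IC50.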

Assay [2] concerns Influenza A virus. The experiment in a line: Ratio of IC50 for influenza A (A/Washington/29/2009 (H1N1)) virus harboring neuraminidase H275Y mutant to IC50 for influenza A (A/Washington/29/2009 (H1N1)) virus expressing wild type enzyme by NA-star substrate based chemiluminescent assay. An outline of the steps: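 Chemiluminescent NA inhibition in MES 26 mM/CaCl2 4 mM buffer, pH 6.0. […] Luminescence read for 0.1 s. IC50 from the fit y = Vmax·{1 − [x/(K + x)]}, mean of ≥3 experiments. Ratio is the H275Y variant IC50 over the pandemic wild-type reference IC50.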

The subject of assay [3] is Influenza A virus. The experiment in a line: Ratio of IC50 for influenza A (A/North Carolina/01/2009 (H1N1)) virus harboring neuraminidase H275Y mutant to IC50 for influenza A (A/Washington/29/2009 (H1N1)) virus expressing wild type enzyme by MUNANA substrate based fluorometric assay.
The subject of assay [4] is Influenza A virus. As to the kind of experiment: Ratio of IC50 for influenza A (A/New York/18/2009 (H1N1)) virus harboring neuraminidase H275Y mutant to IC50 for influenza A (A/Washington/10/2008 (H1N1)) virus expressing wild type enzyme by fetuin substrate based colorimetric assay.
Assay [5] relates to Influenza A virus. The experiment in a line: Ratio of IC50 for influenza A (A/Osaka/180/2009 (H1N1)) virus harboring neuraminidase H275Y mutant to IC50 for influenza A (A/Washington/29/2009 (H1N1)) virus expressing wild type enzyme by fetuin substrate based colorimetric assay. An outline of the steps:
as §1

Assay [6] concerns Influenza A virus. As to the kind of experiment: Ratio of IC50 for influenza A (A/Washington/29/2009 (H1N1)) virus harboring neuraminidase H275Y mutant to IC50 for influenza A (A/Washington/29/2009 (H1N1)) virus expressing wild type enzyme by fetuin substrate based colorimetric assay. In short, it runs like this:
as §1

Turning to `C/C=C\[C@@H]1C[C@H](C(=O)O)N[C@H]1[C@@H](NC(C)=O)[C@](C)(CCC)OC`, the “Ratio IC50” value in assay [1] is 1; in assay [2], 5; in assay [3], 4; in assay [4], 1; in assay [5], 3; in assay [6] it was 2.

Consider `CCC(CC)[C@H](NC(C)=O)[C@@H]1[C@H](O)[C@@H](C(=O)O)C[C@H]1NC(=N)N` [PERAMIVIR ANHYDROUS], for which the “Ratio IC50” value was found to be 173 in assay [1]; 89 in assay [2]; 831 in assay [3]; 1 in assay [4]; 398 in assay [5]; 332 in assay [6].
